Source: ChEMBL document CHEMBL1136357, “2-arylaminothiazoles as high-affinity corticotropin-releasing factor 1 receptor (CRF1R) antagonists: synthesis, binding studies and behavioral efficacy” (Bioorg Med Chem Lett, 2003)

Columns and labels:
[1] = biological target: T1, Corticotropin-releasing factor receptor 1 (Homo sapiens, UniProt P34998); assay: Binding affinity by displacement of [125I]Tyr-o-CRF from human corticotropin releasing factor receptor 1 expressed in IMR-32 human neuroblastoma cell.
T1 sequence (P34998 whole entry): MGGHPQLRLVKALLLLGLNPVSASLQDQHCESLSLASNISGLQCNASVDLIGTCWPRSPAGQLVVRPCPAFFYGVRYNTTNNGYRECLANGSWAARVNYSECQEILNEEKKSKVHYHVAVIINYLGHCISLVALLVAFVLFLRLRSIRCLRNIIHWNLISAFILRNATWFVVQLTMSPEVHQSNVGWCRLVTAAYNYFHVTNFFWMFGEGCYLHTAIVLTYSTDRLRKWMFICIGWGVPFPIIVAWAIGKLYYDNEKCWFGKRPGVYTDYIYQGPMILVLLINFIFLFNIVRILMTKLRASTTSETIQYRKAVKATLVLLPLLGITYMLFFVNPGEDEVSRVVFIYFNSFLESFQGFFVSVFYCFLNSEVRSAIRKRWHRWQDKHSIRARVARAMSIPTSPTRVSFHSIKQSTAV

[2] = Plasma clearance in rat after peroral administration at 10 mg/kg concentration; assay type: ADME, organism-based
Summary of the method: (§1)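 Rats were given the HCl salt at 10 mg/kg orally, and at 5 mg/kg intravenously in the same study. […] Half-life, clearance, volume of distribution and oral bioavailability (F) were derived from the same study.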

[3] = Half-life in rat after peroral administration at 10 mg/kg concentration; assay type: ADME, organism-based; settings: in vivo; summary of the method: as §1
[4] = Oral bioavailability in rat after peroral administration at 10 mg/kg; assay type: ADME, organism-based; settings: in vivo; summary of the method: as §1
[5] = Oral bioavailability in rat after […]; assay type: ADME, organism-based; settings: in vivo
[6] = Ratio in brain to that of rat plasma for 2 hr after peroral administration at 10 mg/kg; assay type: ADME, organism-based; parameters: dose 10 mg/kg, route oral; settings: po, read-out: B/P; summary of the method: as §1
[7] = Ratio in brain to that of rat plasma for 2 hr after […]; assay type: ADME, organism-based; parameters: route oral; settings: po, read-out: B/P
Rattus norvegicus [8] = assay: Area under curve in rat plasma for 0-4 hr after peroral administration at 10 mg/kg; assay type: ADME, organism-based; parameters: time < 4 hr, dose 10 mg/kg, route oral; settings: in vivo, po; summary of the method: as §1
IMR-32 = assay: Compound was tested for its ability to inhibit CRF stimulatedcAMP production in IMR-32 cells.; assay type: functional, Homo sapiens
Rattus norvegicus [9] = assay: Volume distribution in rat after peroral administration at 10 mg/kg; assay type: ADME, organism-based; parameters: dose 10 mg/kg, route oral; settings: in vivo, po; summary of the method: as §1
Rattus norvegicus [10] = assay: Volume distribution in rat after intravenous administration at 5 mg/kg; settings: in vivo
[11] = Half-life in rat after intravenous administration at 5 mg/kg concentration; settings: in vivo
[12] = Plasma clearance in rat after intravenous administration at 5 mg/kg concentration
Rattus norvegicus [13] = assay: Area under curve in rat plasma for 0-4 hr after peroral administration at 10 mg/kg; settings: in vivo, po

Structure (SMILES) | Ki [1] | also measured
CCCN(Cc1sc(Nc2ccc(OC)cc2OC)nc1C(F)(F)F)CC1CC1 | 5100 nM | –
CCCN(Cc1sc(Nc2c(Cl)cc(Cl)cc2Cl)nc1C(F)(F)F)CC1CC1 | – | CL/F [2]: 16 mL/min/kg; half-life [3]: 7.6 h; bioavailability [4]: 9%; bioavailability [5]: 9%; Kp at 2 h [6]: 2; Kp at 2 h [7]: 2; AUC (Rattus norvegicus [8]): 1730 ng·h/mL; Inhibition (IMR-32): 90%; Vd (Rattus norvegicus [9]): 1.1 L/kg; Vd (Rattus norvegicus [10]): 1.1 L/kg; half-life [11]: 7.6 h; clearance [12]: 16 mL/min/kg; AUC (Rattus norvegicus [13]): 1730 ng·h/mL
CCCN(CCC)C(=O)c1sc(Nc2c(Cl)cc(Cl)cc2Cl)nc1C | 820 nM | –
COCCN(CCOC)C(=O)c1sc(Nc2c(Cl)cc(Cl)cc2Cl)nc1C | 51000 nM | –
CCCN(CC1CC1)C(=O)c1sc(Nc2c(Cl)cc(Cl)cc2Cl)nc1C | 360 nM | –
CCCN(Cc1sc(Nc2c(C)cc(Cl)cc2Cl)nc1C(F)(F)F)CC1CC1 | 16 nM | –
CCCN(Cc1sc(Nc2c(C)cc(C)cc2C)nc1C(F)(F)F)CC1CC1 | 60 nM | –
CCN(CCOC)C(=O)c1sc(Nc2c(Cl)cc(Cl)cc2Cl)nc1C | 16000 nM | –
CCCN(CC1CC1)C(=O)c1sc(Nc2c(Cl)cc(Cl)cc2Cl)nc1CC | 11000 nM | –
CCCN(Cc1sc(N(C)c2c(C)cc(C)cc2Cl)nc1C(F)(F)F)CC1CC1 | 100 nM | –
CCCN(Cc1sc(Nc2c(C)cc(C)cc2Cl)nc1C(F)(F)F)CC1CC1 | 23 nM | –
CCCN(Cc1sc(Nc2c(Cl)cc(C(F)(F)F)cc2Cl)nc1C(F)(F)F)CC1CC1 | 28 nM | –
CCCN(Cc1sc(Nc2ccc(C(C)C)cc2Br)nc1C(F)(F)F)CC1CC1 | 2900 nM | –
CCCN(CC1CC1)C(=O)c1sc(Nc2c(Cl)cc(Cl)cc2Cl)nc1C(F)(F)F | 31000 nM | –
CCCN(Cc1sc(Nc2c(Br)cc(C)cc2Br)nc1C(F)(F)F)CC1CC1 | 28 nM | –
CCCN(Cc1sc(N(CC)c2ccc(C(C)C)cc2Br)nc1C(F)(F)F)CC1CC1 | 56 nM | –
CCN(CC)C(=O)c1sc(Nc2c(Cl)cc(Cl)cc2Cl)nc1C | 5000 nM | –
CCCN(Cc1sc(N(CC)c2c(C)cc(C)cc2Cl)nc1C(F)(F)F)CC1CC1 | 67 nM | –
CCCN(Cc1sc(Nc2c(C)cc(C)cc2Br)nc1C(F)(F)F)CC1CC1 | 21 nM | –
CCCN(Cc1sc(Nc2c(C)cc(Cl)cc2C)nc1C(F)(F)F)CC1CC1 | 73 nM | –
CCCN(Cc1sc(Nc2c(CC)cccc2CC)nc1C(F)(F)F)CC1CC1 | > 40000 nM | –
CCCN(Cc1sc(Nc2c(Br)cc(Br)cc2Br)nc1C(F)(F)F)CC1CC1 | 7.8 nM | –
CCCN(CC1CC1)c1nc(C)nc(Nc2c(Cl)cc(Cl)cc2Cl)c1Cl | 20 nM | –
